Calls of active or inactive are those of the source. No cut-off for these calls is given here.
What was measured:
Nucleic Acid [1] = test: Induction of Escherichia coli [5'-32P]-end labeled 158-base pair of pBR322 DNA cleavage using bromophenol blue and xylene cyanol FF at 1 to 10 uM after 30 mins by phosphorimager analysis in presence of equimolar Fe2+
Nucleic Acid [2] = test: Induction of Escherichia coli [5'-32P]-end labeled 64-nucleotide hairpin DNA base pair of pBR322 DNA cleavage using bromophenol blue and xylene cyanol FF at 5 to 20 uM after 30 mins by phosphorimager analysis in presence of equimolar Fe2+; assay type: nucleic-acid assay
In short: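 64-nt hairpin DNA, 5'-32P-labelled with T4 polynucleotide kinase and purified on 16% polyacrylamide gel, 30,000 cpm, exposed to Fe2+ plus deglycoBLM in 50 mM Tris–HCl pH 8.0 at room temperature for 30 min. Dried, heated 90 °C 10 min in formamide loading buffer, then run on denaturing 16% polyacrylamide/7 M urea gel at 1800 V for 2.5 h.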

Nucleic Acid [3] = test: Induction of Escherichia coli [5'-32P]-end labeled 158-base pair of pBR322 DNA cleavage at A15 site using bromophenol blue and xylene cyanol FF at 1 to 10 uM after 30 mins by phosphorimager analysis in presence of equimolar Fe2+; assay type: nucleic-acid assay
In short: (§1)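 158-bp pBR322 restriction fragment (HindIII cut, dephosphorylated, 5'-32P-labelled with T4 polynucleotide kinase, EcoRV cut), 30,000 cpm, treated with Fe2+ plus deglycoBLM in 50 mM Tris–HCl pH 8.0 at room temperature for 30 min. Supernatant removed under vacuum, pellet heated 90 °C 10 min in formamide loading buffer and chilled on ice before denaturing gel analysis.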

Nucleic Acid [4] = test: Induction of Escherichia coli supercoiled pBR322 DNA cleavage assessed as formation of linear form of DNA using bromophenol blue at 4 uM after 30 mins by agarose gel electrophoresis analysis in presence of equimolar Fe2+; assay type: nucleic-acid assay
Nucleic Acid [5] = test: Induction of Escherichia coli supercoiled pBR322 DNA cleavage assessed as formation of nicked DNA using bromophenol blue at 1 to 4 uM after 30 mins by agarose gel electrophoresis analysis in presence of equimolar Fe2+; assay type: nucleic-acid assay
Nucleic Acid [6] = test: Induction of Escherichia coli [5'-32P]-end labeled 158-base pair of pBR322 DNA cleavage at G12 site using bromophenol blue and xylene cyanol FF at 1 to 10 uM after 30 mins by phosphorimager analysis in presence of equimolar Fe2+; assay type: nucleic-acid assay
In short: as §1

Nucleic Acid [7] = test: Induction of Escherichia coli [5'-32P]-end labeled 158-base pair of pBR322 DNA cleavage at 5'-GT17-3' site using bromophenol blue and xylene cyanol FF at 1 to 10 uM after 30 mins by phosphorimager analysis in presence of equimolar Fe2+; assay type: nucleic-acid assay
In short: as §1

Nucleic Acid [8] = test: Induction of Escherichia coli [5'-32P]-end labeled 158-base pair of pBR322 DNA cleavage at 5'-CG35-3' site using bromophenol blue and xylene cyanol FF at 1 to 10 uM after 30 mins by phosphorimager analysis in presence of equimolar Fe2+; assay type: nucleic-acid assay
In short: as §1

Nucleic Acid [9] = test: Induction of Escherichia coli [5'-32P]-end labeled 158-base pair of pBR322 DNA cleavage at 5'-GT14-3' site using bromophenol blue and xylene cyanol FF at 1 to 10 uM after 30 mins by phosphorimager analysis in presence of equimolar Fe2+; assay type: nucleic-acid assay
In short: as §1

Nucleic Acid [10] = test: Induction of Escherichia coli [5'-32P]-end labeled 158-base pair of pBR322 DNA cleavage at 5'-GT27-3' site using bromophenol blue and xylene cyanol FF at 1 to 10 uM after 30 mins by phosphorimager analysis in presence of equimolar Fe2+; assay type: nucleic-acid assay
In short: as §1

Nucleic Acid [11] = test: Induction of Escherichia coli [5'-32P]-end labeled 158-base pair of pBR322 DNA cleavage at 5'-CG11-3' site using bromophenol blue and xylene cyanol FF at 1 to 10 uM after 30 mins by phosphorimager analysis in presence of equimolar Fe2+; assay type: nucleic-acid assay
In short: as §1

| Activity (Nucleic Acid [1]) | Activity (Nucleic Acid [2]) | Activity (Nucleic Acid [3]) | Activity (Nucleic Acid [4]) | Activity (Nucleic Acid [5]) | Activity (Nucleic Acid [6]) | Activity (Nucleic Acid [7]) | Activity (Nucleic Acid [8]) | Activity (Nucleic Acid [9]) | Activity (Nucleic Acid [10]) | Activity (Nucleic Acid [11]) | Structure (SMILES) |
| --- | --- | --- | --- | --- | --- | --- | --- | --- | --- | --- | --- |
| Active | Active | inactive | Active | Active | inactive | – | – | – | – | – | Cc1c(N)nc([C@H](CC(N)=O)NC[C@H](N)C(N)=O)nc1C(=O)N[C@@H](Cc1c[nH]cn1)C(=O)N[C@H](C)[C@@H](O)[C@H](CC(C)C)C(=O)N[C@H](C(=O)NCCc1nc(-c2nc(C(=O)NCCCNCCCCNCCCN)cs2)cs1)[C@@H](C)O |
| Active | Active | inactive | Active | Active | inactive | – | – | – | – | – | CCCC[C@H](C(=O)N[C@H](C(=O)NCCc1nc(-c2nc(C(=O)NCCCNCCCCNCCCN)cs2)cs1)[C@@H](C)O)[C@H](O)[C@@H](C)NC(=O)[C@H](Cc1c[nH]cn1)NC(=O)c1nc([C@H](CC(N)=O)NC[C@H](N)C(N)=O)nc(N)c1C |
| – | Active | Active | – | Active | Active | Active | Active | Active | Active | Active | CC[C@@H](C)C(NC(=O)[C@H](Cc1c[nH]cn1)NC(=O)c1nc([C@H](CC(N)=O)NC[C@H](N)C(N)=O)nc(N)c1C)[C@@H](O)[C@H](C)C(=O)N[C@H](C(=O)NCCc1nc(-c2nc(C(=O)NCCCNCCCCNCCCN)cs2)cs1)[C@@H](C)O (single isomer, unassigned) |
| – | Active | – | – | Active | – | Active | Active | Active | Active | Active | Cc1c(N)nc([C@H](CC(N)=O)NC[C@H](N)C(N)=O)nc1C(=O)N[C@@H](Cc1c[nH]cn1)C(=O)N[C@H](CC(C)C)[C@@H](O)[C@H](C)C(=O)N[C@H](C(=O)NCCc1nc(-c2nc(C(=O)NCCCNCCCCNCCCN)cs2)cs1)[C@@H](C)O |
| Active | Active | inactive | Active | Active | inactive | – | – | – | – | – | Cc1c(N)nc([C@H](CC(N)=O)NC[C@H](N)C(N)=O)nc1C(=O)N[C@@H](Cc1c[nH]cn1)C(=O)N[C@H](C)[C@@H](O)[C@H](Cc1ccccc1)C(=O)N[C@H](C(=O)NCCc1nc(-c2nc(C(=O)NCCCNCCCCNCCCN)cs2)cs1)[C@@H](C)O |

Second part, the molecule before the results:

| Structure (SMILES) | Activity (Nucleic Acid [1]) | Activity (Nucleic Acid [2]) | Activity (Nucleic Acid [3]) | Activity (Nucleic Acid [4]) | Activity (Nucleic Acid [5]) | Activity (Nucleic Acid [6]) | Activity (Nucleic Acid [7]) | Activity (Nucleic Acid [8]) | Activity (Nucleic Acid [9]) | Activity (Nucleic Acid [10]) | Activity (Nucleic Acid [11]) |
| --- | --- | --- | --- | --- | --- | --- | --- | --- | --- | --- | --- |
| Cc1c(N)nc([C@H](CC(N)=O)NC[C@H](N)C(N)=O)nc1C(=O)N[C@@H](Cc1c[nH]cn1)C(=O)N[C@H](CC1CCCCC1)[C@@H](O)[C@H](C)C(=O)N[C@H](C(=O)NCCc1nc(-c2nc(C(=O)NCCCNCCCCNCCCN)cs2)cs1)[C@@H](C)O | Active | Active | inactive | Active | Active | inactive | – | – | – | – | – |
| Cc1c(N)nc([C@H](CC(N)=O)NC[C@H](N)C(N)=O)nc1C(=O)N[C@@H](Cc1c[nH]cn1)C(=O)N[C@H](Cc1ccccc1Br)[C@@H](O)[C@H](C)C(=O)N[C@H](C(=O)NCCc1nc(-c2nc(C(=O)NCCCNCCCCNCCCN)cs2)cs1)[C@@H](C)O | Active | Active | inactive | Active | Active | inactive | – | – | – | – | – |
| Cc1ccccc1C[C@@H](NC(=O)[C@H](Cc1c[nH]cn1)NC(=O)c1nc([C@H](CC(N)=O)NC[C@H](N)C(N)=O)nc(N)c1C)[C@@H](O)[C@H](C)C(=O)N[C@H](C(=O)NCCc1nc(-c2nc(C(=O)NCCCNCCCCNCCCN)cs2)cs1)[C@@H](C)O | Active | Active | inactive | – | Active | inactive | – | – | – | – | – |
| Cc1c(N)nc([C@H](CC(N)=O)NC[C@H](N)C(N)=O)nc1C(=O)N[C@@H](Cc1c[nH]cn1)C(=O)N[C@H](Cc1ccccc1)[C@@H](O)[C@H](C)C(=O)N[C@H](C(=O)NCCc1nc(-c2nc(C(=O)NCCCNCCCCNCCCN)cs2)cs1)[C@@H](C)O | Active | Active | inactive | Active | Active | inactive | – | – | – | – | – |
| Cc1c(N)nc([C@H](CC(N)=O)NC[C@H](N)C(N)=O)nc1C(=O)N[C@@H](Cc1c[nH]cn1)C(=O)N[C@H](CC(C)C)[C@@H](O)[C@H](CC(C)C)C(=O)N[C@H](C(=O)NCCc1nc(-c2nc(C(=O)NCCCNCCCCNCCCN)cs2)cs1)[C@@H](C)O | Active | Active | inactive | Active | Active | inactive | – | – | – | – | – |
| Cc1c(N)nc([C@H](CC(N)=O)NC[C@H](N)C(N)=O)nc1C(=O)N[C@@H](Cc1c[nH]cn1)C(=O)N[C@H](C)[C@@H](O)[C@H](C)C(=O)N[C@H](C(=O)NCCc1nc(-c2nc(C(=O)NCCCNCCCCN)cs2)cs1)[C@@H](C)O | – | Active | – | – | Active | – | – | – | – | – | – |
| Cc1c(N)nc([C@H](CC(N)=O)NC[C@H](N)C(N)=O)nc1C(=O)N[C@@H](Cc1c[nH]cn1)C(=O)N[C@@H]([C@@H](O)[C@H](C)C(=O)N[C@H](C(=O)NCCc1nc(-c2nc(C(=O)NCCCNCCCCNCCCN)cs2)cs1)[C@@H](C)O)C(C)(C)C | – | Active | – | – | Active | – | Active | Active | Active | Active | Active |

From ChEMBL document CHEMBL1795264, “Deglycobleomycin A6 analogues modified in the methylvalerate moiety” (Bioorg Med Chem, 2011)
